# Laboratory results from the EternaBench riboswitch data.
# Test system: MS2 coat protein
# Assay: apparent Kd, MS2 coat protein; higher = weaker binding; RNA-MaP array; FMN 200 µM where present
# In short: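 Stalled E. coli RNA polymerase transcribed each design on Illumina sequencing-chip clusters. The clusters were titrated with SNAP-549-labelled MS2 coat protein, starting at 0.7 or 1.5 nM and doubling up to 3 µM, first without ligand and then with constant ligand, in 100 mM Tris-HCl pH 7.5, 80 mM KCl, 4 mM MgCl2, BSA, DTT, yeast tRNA and Tween-20. Green signal was normalised to red-channel RNA signal and to the control-cluster median Fmax. The apparent Kd is the median of filtered binding-curve fits made for each cluster.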
# [1] = designed as: ON switch for flavin mononucleotide, no ligand
# [2] = ligand present: flavin mononucleotide, designed as: ON switch for flavin mononucleotide
# [3] = designed as: OFF switch for flavin mononucleotide, no ligand
# [4] = ligand present: flavin mononucleotide, designed as: OFF switch for flavin mononucleotide
Sequence,apparent Kd [1] [nM],apparent Kd [2] [nM],apparent Kd [3] [nM],apparent Kd [4] [nM]
CGCUACAUGAGGAUCACCCAUGUACUAACUUGCACGUGAACGAGAAGGCCACAGCAACCCUGCGUGGAGGAUAUCGUGGUGCCA,8.49,7.48,,
UUGGACGUCGUAGGAUAUGUAGGAUAUGCCUACAUGAGGAUCACCCAUGUUGACAUGGAAGAAGGACAGAAGGACGAUGUCCAU,108,6.64,,
AUAUUUAUUUAGAAGGACAUGAGGAUCACCCAUGUCGCUGGGCGCGGGAAACCGUGCCCGGCCAUGUAGGAUAUAGGUAGAUAU,,,14.2,12.2
ACAUGCGGAUGAGGAUAUUCAUUUAUGAGGAUAGAAGAAGGCAUACAUGAGGAUCACCCAUGUAUACGCAUGAGGAUCCCUUAU,,,41.1,40
GAGAGAGGGUGAGGAUAUUUAGUGAUAAUGAUAAAAGAAGGCACAGACAUGAGGAUCACCCAUGUGGGAAUAAUCCAGAGAGAG,305,288,,
GAAAACAGAGGAUAUACAAAAUUGACACGAAAGGUGCAAAAACAUGAGGAUCACCCAUGUAGAAGGCUGAAGAA,,,24.8,22
CCGGAAAUAGAGGAUAUCGUACUGGAUACAGUACGAGAAGGCUAUACAUGAGGAUCACCCAUGUGUCCUACCGG,,,16.9,36
CAUCAGGUACGAGGAUAUCCGCGAUCUCUUCGAGGAGAAGGCGUACAUGAGGAUCACCCAUGUGGGCGAGACAGACGAAGUCUG,,,114,59.5
AAUAACAGAGGAUAUACUGUUUUAUGUAUUUAUUAUUUUGAACAUGAGGAUCACCCAUGUAGAAGGCUGAUUGA,,,35.6,31.6
AUACGUGAGAAGGAUAUCACUCGCCAAAGGCGUUGAGAAGGUUUCACAUGAGGAUCACCCAUGUGCUCUUCUAG,,,27.7,61.5
CUGAAGUCAGGAUAUCGUUAAUUUAGUUGUUUGUAUUAGUUCGAGAAGGGACAUGAGGAUCACCCAUGUAAGUU,,,33.6,51.3
AAGCAGGUAAUAAAGUAGAAAUACAUGAGGAUCACCCAUGUAUAGGAUAUCGUCAGGAAUACUGACGAGAAGGAUACAUCCUGC,,,15.3,18.6
AUUAUUAUAUUAUACAUGAGGAUCACCCAUGUUAUAAGUCAUGAGGAUAUGGUAUUGUAGUUAUUCCAGAAGGCAUUUAACUUA,11.4,7.05,,
UAGAAAGAUUAAUAUGAUUACAUGAGGAUCACCCAUGUAUAAUAGGAUAUCGACGUCAAUGACGUCGAGAAGGAUUAUACAUAA,,,53.6,71.2
GGUACUAUCACAGGAUAUGCUUUCCUUUGGGAAGCAGAAGGGUGUAACAUGAGGAUCACCCAUGUGGUGCCAGGGCGCGAGCCC,137,16.7,,
UUUUAACAUGAGGAUCACCCAUGUGAGGAUAUCGAAAUUUAUAUUAAUAUUAAUAUAUCGAGAAGGCACAUUUU,,,79.8,104
GUCUCGAUGUAGAAGGCCGCGUCCGGCUCACGCGGAGGAUAUACAUGAGGAUCACCCAUGUGUCUGUGGCUAAUAUGGUACGGA,,,41.8,234
AAUGCGGCAGGAUAUACAUGAGGAUCACCCAUGUAGAUCAGAUAUAUGGUCGAACCAUGUAGAAGGGCCGCAAA,,,34.3,129
UUUUCGAACCGAGGAUAUCCUUAUAAGAAACAUGAGGAUCACCCAUGUAAAGGGAAUUAUUUGUAGGAGAAGGCGGAUUUUGUU,44.4,29.9,,
CGUAGCUCCUGUUCGAAUCUCCGUGAGGAUAUCUUCAGACAUGAGGAUCACCCAUGUACAAAGGAAGAGAAGGCACGGUCCGAU,4.86,4.33,,
GUGGUGGGUUGAGGAUAUUGGUUGUCGUUGUCCCACAUGAGGAUCACCCAUGUGGGUUGUGGUUUUGAGAAGGUUGGUUGCUGG,18.1,15.9,,
UAGUAUUAGCGAGGAUAUCGUAUGUUCAAUUUUUUAUAUUGUUUACAUGAGGAUCACCCAUGUUACGAGAAGGCGCAUGGGAUU,466,85.8,,
UCGAGUGGUUAGGAUAUCAUUGGUGCAUAUCAUUGAGAAGGAACUACAUGAGGAUCACCCAUGUGGCAGUGAUA,,,28.2,126
GAAACGCUUGACAUGAGGAUCACCCAUGUUAGAUUGUUAUGUCAGGAUAUAGUCUAGAAACUAGACUAGAAGGGAUAUGUUUCU,438,107,,
UGGUUGUGUGUCAGGAUAUGGUCUGGUGUUUCGGGCUAGAAGGGACAUGAGGAUCACCCAUGUGGCUGGCGGGU,,,262,439
AUCAGCUCGUCAGGAUAUACGUCACUGCGUCAGCAAUGUGGUAAGAUCACAUGAGGAUCACCCAUGUAGAAGGGACGAGCUGAU,,,29.9,289
UGGUACUAGGGAGGAUAUGGGCAGAUACAUGAGGAUCACCCAUGUUUAAGAAUGCCGAGAGGCAACUAGAAGGCCCUAGUACCU,553,25.5,,
AGCUAGUCAGGAUAUACAAACAUGUCAAAAGACGUGAAGGGACAUGAGGAUCACCCAUGUAGAAGGGACUAGCA,,,66.2,379

Sequence,apparent Kd [1] [nM],apparent Kd [2] [nM],apparent Kd [3] [nM],apparent Kd [4] [nM]
GUAGGGAUUACAUGAGGAUCACCCAUGUCAGAACGGGUAAUCAGAAGGUAUUAUUAGGGAGAGGGUAAGGAUAUGAUUUUUUAU,433,344,,
UUGUGAGAGCAGGAUAUCUUAUUUUUUUUUUGUGGAGAAGGGCUGACAUGAGGAUCACCCAUGUGGUCCUAGAU,,,28.4,33.5
GCCAUGCUGGUGACGGAUAACACAUGAGGAUCACCCAUGUACAGAAGGCGGAAUUAGCGUAGGACCGAGGAUAUGUACGUGAGG,,,89.5,26.4
ACAUGAGGAUCACCCAUGUUCACAUAGGAUAUUGAUUAUAUUGGAUAUAUUUUUUUUAUAAUACACAAGAAGGAUGCAAGAUGG,19.3,16.3,,
GAUUAACAUGAGGAUCACCCAUGUCGUUUAAUGGGAGGAUAUACGUGGACCGUAGUCCGCGUAGAAGGCCUAAUUG,90.8,26.9,,
UUCAGCUCGUGAGGAUAUACAUGUGCUGGAAACAGCAUUAAAUAAUUCACAUGAGGAUCACCCAUGUAGAAGGCACGAGCUGAG,,,17,34.4
AAUUUACAUGAGGAUCACCCAUGUGAGGAUAUGAUACUAUGUACUUCGGUACAUAGUAUCAGAAGGCAUGUGAA,,,128,97.7
ACUAAUUAGUGAGGAUAUACAUAAUUUAUAACUGUAGAAGGCACAAACCUCAAGACAUGAGGAUCACCCAUGUGGUAUAUAGAU,,,169,388
GGAUCGUAUGUCAGGAUAUACCACUGGAUACAGUGGUAGAAGGGACAUGAGGAUCACCCAUGUGUUAUCGAUCC,,,58.9,124
AUCAGCUCGUAAGGAUAUACGUCACUGCGUCAGCAGUGUGGUAAGAUCACAUGAGGAUCACCCAUGUAGAAGGGACGAGCUGAU,,,15.6,142
UAAAACGGAGGAUAUACUGACCCUCAAAACAGACGCGCUGGACAUGAGGAUCACCCAUGUAGAAGGCCGAAUGC,,,26.3,61.9
CUAAUGUGAGGAUAUGGUGUUGAUCGCAGGAAGGAGAUGCUCCAGAAGGCACAUGAGGAUCACCCAUGUAGUGA,,,70.5,36.7
CGAGUUUUUGAGAAGGCAUAUAAUAAGAUUUCCCAUGUUAACAUGAGGAUCACCCAUGUUUAGUAUGAGGAUAUCAGUAGGUCG,,,5.79,5.8
AUUGAUGUUGAGGAUAUGCUUUUAUUUAUUAUAGCAGAAGGCGAUACAUGAGGAUCACCCAUGUUCAUGGCUUU,,,11.8,14.9
CCUUUGAAGAUCCUAAAUUUCGACAUGAGGAUCACCCAUGUGCAGGAUAUCGUGCCAGUGAUGUACGAGAAGGGCAGACUCUGC,,,54.3,58
AUCAGCUCGUCAGGAUAUACGUCACUGCGACAGCAGUGUGGUAAGAUCACAUGAGGAUCACCCAUGUAGAAGGGACGAGCUGAU,,,14.2,297
AGUAGAUCAGGAUAUACAUAAAUGAUAAUUAUGUAACUUCAACAUGAGGAUCACCCAUGUAGAAGGGAUCUACA,,,16.3,15
GCAUGCUAUGUCAGGAUAUACCUCUGGAUACAUAGGUAGAAGGGACAUGAGGAUCACCCAUGUCCUCAUCAUGC,,,12.4,23.8
CGACCCUGAACGAAAUCAUGCAGUCAGGAUAUACAUGAGGAUCACCCAUGUGCGUACCAACUCGUGUAGAAGGGACUUUCAGGA,,,15.6,32.3
GAGUAGUUAAAAGGAUAUUGAUUAUUGUAGGAUCAAGAAGGUUUUAACAUGAGGAUCACCCAUGUAGGACUAUAAAUGUGAAAA,17.5,15,,
UACAUUAACAUGAGGAUCACCCAUGUUGGCCAGUCUCUCACCAGAAGGCACGUAGAGUACAACAGUGAGGAUAUGGGUGACAUA,139,86.1,,
CACGUCUGGAAACGGAGCGGCCAACAUGAGGAUCACCCAUGUGAGGAUAUGCCUACUAAAAGUAGGCAGAAGGCGCAAUUGGCA,,,31.2,44.7
AUACCACGAGGAUAUCGUCUAUUUUACAUGAGGAUCACCCAUGUUAUCUUUGUUUUGUUUCGAGAAGGCGUGUUUU,,,25.1,17.1
CACGCAUGUGGAGGAUAUGCAGUUAACAUUAGCGCAGAAGGCCACAUGAGGAUCACCCAUGUCCGGCAUUAGCCGAUGUUGAUC,,,139,227
AAGGUACGAGGAUAUACAUAGAUACAGACACAUGUGCAUGUACAUGAGGAUCACCCAUGUAGAAGGCGUAUAUA,,,30.2,110
CAGGAUAGAGGAUAUACAUAGAUACAGAUUCAUGUGGUCCUACAUGAGGAUCACCCAUGUAGAAGGCUAUCCUG,,,166,30
AGUACCAUGUAGAAGGCAUAUCUCAAAGAGAUAUGAGGAUAUACAUGAGGAUCACCCAUGUAAAUGUACUCCAGGAAACUGGAA,,,28.3,136
